Where “and” joins values, the source holds several entries; their conditions need not be identical. Equal entries are not always repeated. Entries after “also recorded” stand apart in the source; their conditions may differ. Where two headings read alike, the source gives them in different places.
Columns and labels:
[1] = test system: Tu212 SCC cells; experiment: Neutral Red dye cell viability; assay type: cell-based, human
How it was run: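 Tu212 cells grown in DMEM/F12 with 10% FBS, penicillin/streptomycin and 2 mM L-glutamine at 37°C, 5% CO2. Plated in 96 wells and left overnight to adhere. Test compound (0–20 μM) or 0.1% DMSO vehicle added in triplicate. Neutral Red (50 μg/mL in fresh medium) added for 30 min at 37°C, then two PBS washes. Dye eluted with 0.5 N HCl/35% ethanol and read at OD570. Blank subtracted and triplicates averaged.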

[2] = Aqueous solubility by laser nephelometry; assay type: physicochemical; details: phosphate buffered saline with 1% DMSO, pH 7.4
[3] = test system: Tu212 SCC xenografts; experiment: EF31 i.p. therapy of Tu212 SCC xenografts in female athymic nude mice; assay type: in vivo
[4] = Pharmacokinetic study of EF31 i.p. in mice; assay type: in vivo, ND4 Swiss Webster mice; details: mouse; for AUC(0-inf) / Vd/F / half-life / Cmax / Tmax: male, ND4 Swiss Webster, plasma, ip; for Cmax / Tmax: mouse plasma; for Tmax: DMSO/0.5% CMC (10%/90%)
How it was run: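 Male ND4 Swiss Webster mice (25–30 g) got one i.p. dose of 12.5 or 25 mg/kg in 10% DMSO/0.5% CMC. One submandibular blood sample per mouse, under ketamine/xylazine, at 0.08, 0.25, 0.5, 1, 2, 3, 4 or 6 h (n=3/time point). Heparinized plasma stored at −80°C, deproteinated with acetonitrile and run on LC/MS/MS with internal standard.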

[5] = test system: NF-κB signaling pathway; experiment: Western blotting of xenograft tumor extracts for the NF-κB signaling pathway; assay type: in vivo, athymic nude mice; details: 6 weeks, Western blot
How it was run: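 Tu212 cells (2 × 10^6) implanted s.c. in female athymic nude mice. Mice (n=10/group) dosed i.p. once daily, 5 days/week, with test compound at 12.5 or 25 mg/kg, or with vehicle (0.5% CMC/10% DMSO in water). Tumors lysed in RIPA buffer with protease inhibitors for 30 min on ice, then cleared at 13,000 rpm for 15 min at 4°C. 100 μg protein run on 10% SDS-PAGE and transferred to PVDF.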

[6] = Serum chemistry profile and pathologic examination of normal organs; assay type: in vivo, mice; details: 12.5 and 25 mg/kg i.p.
[7] = test system: Tu212 SCC xenografts; experiment: H & E staining and immunohistochemistry of xenograft tumor tissues; assay type: in vivo, athymic nude mice
[8] = 12.5 mg/kg, 12.5 mg/kg i.p. single dose
[9] = 25 mg/kg, 25 mg/kg i.p. single dose
[10] = 12.5 and 25 mg/kg i.p., dose-dependent

## O=C1/C(=C/c2ccccc2F)CNC/C1=C\c1ccccc1F [EF24, reference compound]
[1]; read-out: IC50, viable cells, Tu212 cells, Neutral Red Dye assay, 0–20 μM, triplicate, 48 hours (Fig. 1 legend; methods: 72 h)
  IC50: 8 µM

## O=C1C(=Cc2ccccn2)CNCC1=Cc1ccccn1 [EF31, 3,5-bis(2-pyridinylmethylidene)-4-piperidone]
[1]; Homo sapiens, TU212, read-out: IC50, viable cells
  IC50: 7 µM
[2]
  solubility at 90 min: 13 µg/mL and 47 µM
[3]; 12.5 mg/kg i.p. once/day 5 days/week, n = 10, p < 0.05–0.01
  tumor size vs vehicle control: reduced tumor size significantly
[3]; 25 mg/kg i.p.
  dose relative to maximally tolerated dose (MTD): may be above the maximally tolerated dose
[3]; 25 mg/kg i.p. group, n = 10
  animals died, apparently due to treatment: three
[3]; 25 mg/kg i.p. once/day 5 days/week, n = 10, p < 0.05–0.01
  tumor size / tumor growth vs vehicle control: inhibited tumor growth almost completely; also recorded: reduced tumor size significantly
[3]; 25 mg/kg i.p., on average, regained as treatment continued
  temporary reduction of body weight: ~ 10%
[3]; 12.5 and 25 mg/kg i.p. daily 5 days a week for over one month
  suppression of tumor growth, dose dependence: dose-dependent suppression of tumor growth
[4]; 12.5 mg/kg
  AUC(0-inf): 3390 ng·h/mL
  Vd/F: 11.5 L/kg
  half-life: 2.2 h
[4]; [8]
  Cmax: 1070 ng/mL
  Tmax: 0.25 h
[4]; 25 mg/kg
  AUC(0-inf): 7770 ng·h/mL
  Vd/F: 11.1 L/kg
  half-life: 2.4 h
[4]; [9]
  Cmax: 2130 ng/mL
  Tmax: 0.5 h
[4]; 12.5 and 25 mg/kg i.p.
  estimated volumes of distribution: ~ 11 L/kg
[5]; 25 mg/kg i.p.
  level of phosphorylated IKKα in tumors vs control: reduced
  level of total IKKα in tumors vs control: increased in a dose-dependent manner
[5]; 12.5 and 25 mg/kg i.p.
  level of IκBα phosphorylated at serine 32 and 36 in tumors: increased
  level of phosphorylated IKKβ in tumors: reduced
[5]; [10]
  level of phosphorylated NF-κB p65 at Ser276 in tumors: decreased
  level of total IKKβ in tumors: increased
  level of total IκBα in tumors: decreased
  level of total p65 in tumors: decreased
[6]; n = 5/group
  pathologic examination (hematoxylin-eosin) of liver, kidneys, lungs and spleen: normal
[6]; treated mice, normal values from the University of Minnesota
  serum chemistry profile: all within the normal values
[7]; 0, 12.5 and 25 mg/kg i.p. daily 5 days a week for 5 weeks
  degree of IHC staining of phosphorylated IκBα in tumors: stronger in tumors treated at 25 mg/kg than 12.5 mg/kg, which is stronger than that in the control
[7]; 25 mg/kg i.p. daily 5 days a week for 5 weeks
  H & E staining of tumor tissues: tumor cells are replaced with fibrous scar tissue
